# Many of the other results were omitted from the sample, so hits are more common in it than they were.
# ABCB6 inh 2 – ABCB6 transporter inhibitors, primary screen, K562-ABCB6 cells, flow cytometry, MLPCN library. ATP-binding cassette sub-family B member 6 (Homo sapiens), Q9NP58. K562-ABCB6 porphyrin accumulation, 1 h; stronger effect = lower value. fluorescence ratio to DMSO, % at 10 µM. hit rate 0.19% among 360,000. AID 602162, 2011;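 active = fluorescence ratio to DMSO below 75%, the collection mean minus 3 SD; inconclusive = too few cells collected in the well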;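 also: signal is porphyrin accumulated inside mitochondria; 100% equals median channel fluorescence of DMSO control wells; lower ratio means ABCB6 inhibition with less porphyrin fluorescence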
# Target sequence (Q9NP58 whole entry, looked up): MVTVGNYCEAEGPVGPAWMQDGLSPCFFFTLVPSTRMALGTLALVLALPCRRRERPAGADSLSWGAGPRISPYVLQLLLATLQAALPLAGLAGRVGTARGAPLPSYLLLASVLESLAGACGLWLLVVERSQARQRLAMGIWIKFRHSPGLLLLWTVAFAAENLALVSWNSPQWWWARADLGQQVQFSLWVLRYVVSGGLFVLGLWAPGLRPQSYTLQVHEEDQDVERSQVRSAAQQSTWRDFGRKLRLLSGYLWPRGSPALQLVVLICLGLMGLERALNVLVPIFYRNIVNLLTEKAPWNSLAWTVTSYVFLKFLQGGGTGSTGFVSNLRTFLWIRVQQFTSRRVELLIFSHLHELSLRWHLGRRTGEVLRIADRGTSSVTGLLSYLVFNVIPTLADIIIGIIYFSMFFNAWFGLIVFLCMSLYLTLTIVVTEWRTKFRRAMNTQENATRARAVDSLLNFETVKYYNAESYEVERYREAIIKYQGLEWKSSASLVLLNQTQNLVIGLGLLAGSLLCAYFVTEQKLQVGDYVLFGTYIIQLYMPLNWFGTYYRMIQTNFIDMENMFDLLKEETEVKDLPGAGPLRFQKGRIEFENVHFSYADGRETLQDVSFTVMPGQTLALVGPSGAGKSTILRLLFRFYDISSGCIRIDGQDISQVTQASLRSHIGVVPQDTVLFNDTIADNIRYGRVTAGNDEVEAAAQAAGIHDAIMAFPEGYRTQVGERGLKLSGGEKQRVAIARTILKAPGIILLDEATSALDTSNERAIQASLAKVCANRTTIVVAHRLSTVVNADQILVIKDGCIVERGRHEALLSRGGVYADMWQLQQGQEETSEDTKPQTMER
# Myeloid diff 2 – induction of myeloid progenitor differentiation, primary screen, cell-based, flow cytometry, MLPCN library; hit rate 1% among 360,000; calls only at 10 µM; ER-HoxA9 myeloid progenitors, lysozyme-GFP differentiation;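 active = normalized GFP-positive differentiation at or above the plate's own cutoff, the solvent-only control mean plus 3 SD; inconclusive = no clear call, values can overlap the other calls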;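 also: cells exposed to compound for four days before flow analysis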
# XiGFP reactiv – activators of inactive X chromosome reactivation, primary screen, imaging, XiGFP fibroblasts, GFP high-content imaging, set 2; AID 743238, 2013; activation, % at 7.58 µM; hit rate 0.055% among 360,000; XiGFP mouse fibroblasts, % GFP-positive cells imaging, 3 d; cells co-treated with 5-aza-dC sensitizer; scaled so ellipticine positive control = 100%;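 active = mean normalized replicate activation at least 10% and every replicate at or above 10%; inconclusive = only one of the two criteria met; inactive = mean below 10% and not all replicates reach 10%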;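 also: 0% = median of on-plate neutral control wells and 100% = ellipticine 6 µM median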
#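 Schedule: 3 d treatment, 15 min room-temperature fixation; system: 68-5-11 XiGFP fibroblast line; buffer or medium: DMEM plus 5-aza-dC sensitizer; control set: ellipticine 6 µM positive control; compound: one concentration, pinned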
# Active calls of the source: *; i = inactive; ? = inconclusive; . = not tested or not shown; + = active, no number.
SMILES,ABCB6 inh 2,Myeloid diff 2,XiGFP reactiv
C[C@H](CO)N1C[C@H](C)[C@@H](CN(C)C(=O)C2CCCCC2)Oc2cc(-c3cncnc3)ccc2S1(=O)=O,.,.,0
COc1cc2c(cc1OC)C1(Nc3c-2c(C)nn3-c2ccccc2)C(=O)Nc2ccccc21 (stereo not given),126,+,.
CCOC(=O)c1cc2c(c(-c3ccccc3)n1)[C@H](CCO)N(S(=O)(=O)C(C)(C)C)C2,102,i,0
COc1ccccc1[C@H]1C(c2cccc(C)c2)=NN(c2ccccc2)[C@@H]1CO,103,+,0
O=C(CCc1ccccc1)Nc1ccccc1,94,i,0
COc1ccc(NC(=O)N(C)C[C@H]2OCCCC[C@H](C)Oc3ccc(NC(=O)CCCN(C)C)cc3C(=O)N([C@@H](C)CO)C[C@H]2C)cc1,.,.,0
CO[C@H]1CC[C@H]2CCN(C)C(=O)[C@H](C)[C@H](OC)CN(C)C(=O)c3cccc(C#N)c3OC[C@H]1O2,.,.,0
O=C(C[C@H]1C[C@@H]2c3cc(NC(=O)c4ccc5c(c4)OCO5)ccc3O[C@@H]2[C@@H](CO)O1)NCc1ccc(Cl)cc1,.,.,1
CC(=O)Nc1ccc2c(c1)CC(=O)N(C)C[C@@H](C)[C@H](CN(C)C(C)=O)O2,.,.,0
Cc1ccc(S(=O)(=O)N(C)C[C@H]2Oc3c(NS(=O)(=O)c4ccc(Cl)cc4)cccc3C(=O)N([C@@H](C)CO)C[C@@H]2C)cc1,.,.,0
CCC(=O)N1C[C@@H](C)[C@@H](OC)CN(C)C(=O)c2ccc(NC(=O)c3ccc(F)cc3)cc2OC[C@H]1C,.,.,1
O=S1(=O)N=C(N2CCN(Cc3ccc4c(c3)OCO4)CC2)c2ccccc21,99,i,.
N#CC1=C(N)SC(N)=C(C#N)C1CCc1ccccc1,106,+,.
CC(=O)N(C)C[C@H]1Oc2ncc(-c3ccccc3C)cc2C(=O)N([C@H](C)CO)C[C@H]1C,.,.,1
COc1ccc(CC(=O)OCC(=O)NCc2ccco2)cc1,90,i,0
O=S(=O)(c1cccs1)N1CCN(c2ccc(O)cc2)CC1,90,+,0
Cc1cccc(NC(=O)COc2cccc3c2CCN(Cc2ccccc2)C3=O)c1C,109,+,0
COc1ccccc1C#Cc1ccc2c(c1)O[C@@H](CN(C)Cc1cncnc1)[C@@H](C)CN([C@@H](C)CO)S2(=O)=O,.,.,0
CC(NC(=O)/C(C#N)=C1\N=C(NC(=O)c2cccs2)c2ccccc21)c1ccccc1 (stereo not given),203,+,3
CC1(C(=O)Nc2ccccc2)Cc2c(-c3ccc4c(c3)OCO4)ccnc2O1 (stereo not given),99,i,0
O=C(CN1C(=O)C2CCCCC2C1=O)N1CCN(c2ccccc2)CC1 (stereo not given),93,i,0
CCCCN(C(=O)CSc1nnc2ccccn12)c1c(N)n(Cc2ccccc2)c(=O)[nH]c1=O,106,+,0
COc1cc(Cl)c(NC2=CC(=O)C(=O)c3ccccc32)c(OC)c1,103,+,0
O=c1c(N=Nc2ccc(O)cc2)c(-c2ccccc2)[nH]n1-c1ccc([N+](=O)[O-])cc1,183,+,0
Cc1ccc(OCC(=O)OC(C)CN2CCCCC2)cc1 (stereo not given),99,i,0
SMILES,ABCB6 inh 2,Myeloid diff 2,XiGFP reactiv
O=c1cnnc(Nc2ccc(F)cc2)[nH]1,96,i,0
O=C(Nc1ccc(S(=O)(=O)N2CCOCC2)cc1)C1CCN(S(=O)(=O)c2ccccc2)CC1,98,i,0
CC(C)NC(=O)Nc1cccc2c1O[C@H](CN(C)Cc1ccncc1)[C@H](C)CN([C@H](C)CO)C2=O,.,.,0
CCN1C(=O)[C@@H]2Cc3c([nH]c4ccccc34)C(c3ccc(OC)cc3)N2C1=S (stereo not given in full),101,+,.
FC(F)(F)c1cc(C(F)(F)F)n2nc(-c3sccc3-n3cccc3)cc2n1,100,+,.
Cc1noc(C)c1NC(=O)Nc1ccc2c(c1)CC(=O)N([C@H](C)CO)C[C@H](C)[C@@H](CN(C)S(C)(=O)=O)O2,.,.,0
COC(=O)c1ccccc1-c1ccc(/C=N/NC(=O)c2cc3ccccc3o2)o1,100,i,.
CC(=O)/C(N=Nc1cc(C)ccc1O)=C(\C)O,272,+,0
CCOC(=O)C1=C(c2ccccc2)N(C)C(=O)NC1c1ccc(OC(F)F)c(OC)c1 (stereo not given),100,+,.
O=C(CCn1c(=O)oc2ccccc21)Nc1ccc(N2CCOCC2)cc1,93,i,0
COc1ccc(C(NC(=O)/C=C\c2ccco2)c2ccc(OC)c(OC)c2)cc1 (stereo not given),61*,i,.
COc1ccc(Nc2ncccc2C(=O)NCc2ccccc2)cc1,130,i,.
